Assay results: PMC2889768 (Diabetes, 2010)
Like-named read-outs stand apart in the source and are kept apart here.

What was measured:
NCX1.7 = NCX1.7 (Homo sapiens, UniProt P32418); assay: excised inside-out patch-clamp, recombinant forward-mode; assay type: biochemical
How it was run: (§1)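 Excised inside-out patches at 22 ± 1°C from tsA201 cells 24–72 h after calcium-phosphate cotransfection with human NCX1 splice-variant cDNA plus GFP. Patch held at 0 mV. Forward-mode current elicited by raising Ca2+c […]. Peak is the maximal current after activation, late current is at 1 min, total current is the AUC. Concentration-response fitted with the Hill equation. DMSO 0.1% final.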

[1] = tested on: β-cell L-type calcium channels; assay type: cell-based, mouse; details: 1 μmol/l; n = 7
mouse β-cells = assay: membrane capacitance, depolarization-induced exocytosis in mouse β-cells; assay type: cell-based; details: 1 μmol/l; train of 10 depolarizations; n = 6; control 36.04 ± 4.87
How it was run: (§2)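 Islets dispersed 2 h post-isolation with 0.0025% trypsin in Ca2+-free buffer and plated on poly-D-lysine coverslips. Mouse cells cultured in medium 199, human cells in DMEM, both with 5.6 mmol/l glucose. Cells exposed to 1 μmol/l test compound for at least 5 min. Exocytosis elicited by 10 × 500-ms depolarisations (1 Hz) from −70 to 0 mV. Total is the summed capacitance increase, normalised as fF/pF. β- and α-cells identified post hoc by insulin or glucagon immunostaining.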

human β-cells = assay: membrane capacitance, depolarization-induced exocytosis in human β-cells; assay type: cell-based; details: 1 μmol/l; train of 10 depolarizations; n = 4; control 13.01 ± 5.64
How it was run: as §2

mouse islets [2] = assay: glucose-stimulated insulin secretion, mouse islet perifusion; assay type: cell-based; details: 1 μmol/l
How it was run: (§3)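 Islets (BALB/c mouse, or human from three donors) preincubated 2 h at 37°C in low-glucose KRB (2.8 mmol/l glucose, 24 NaHCO3, 0.5% BSA, pH 7.4) ± 1 μmol/l test compound, with a solution change at 1 h. Groups of 25 islets perifused at 0.25 ml/min and 37°C: 10 min at 2.8 mmol/l, then 40 min at 11.1 mmol/l glucose. Fractions every 2 min; insulin by ELISA, as ng/ml per 25 islets or 11.1/2.8 fold change.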

mouse islets [3] = assay: Fura-2 calcium imaging of mouse islets; assay type: cell-based
[4] = tested on: cardiac L-type calcium channel; details: read-out: IC50s, cardiac L-type calcium channel; cited from earlier work
NCX1.1 = NCX1.1 (Homo sapiens, UniProt P32418); assay: excised inside-out patch-clamp, recombinant forward-mode; assay type: biochemical
[5] = tested on: β-cell L-type calcium channels; assay type: cell-based, human; details: 1 μmol/l
β-cells = assay: membrane capacitance, calcium infusion experiments; assay type: cell-based; details: 1 μmol/l; infusion of 200 nmol/l free Ca2+
How it was run: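 Whole-cell capacitance in dispersed islet cells with pipette Ca2+ buffered to 200 nmol/l free with EGTA, so Ca2+ is infused directly. Recorded with or without 1 μmol/l test compound, applied for at least 5 min. β-cells identified post hoc by insulin immunostaining.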

human islets = assay: glucose-stimulated insulin secretion, human islet perifusion; assay type: cell-based; details: 1 μmol/l
How it was run: as §3

NCX1.4 = NCX1.4 (Rattus norvegicus, UniProt Q01728); assay: excised inside-out patch-clamp, recombinant forward-mode; assay type: biochemical; details: 5 μmol/l; exon B replaced with A in rat NCX1.3
mouse α-cells = assay: membrane capacitance, depolarization-induced exocytosis in mouse α-cells; assay type: cell-based; details: 1 μmol/l
How it was run: as §2

NCX1.3 = NCX1.3 (Homo sapiens, UniProt P32418); assay: excised inside-out patch-clamp, recombinant forward-mode; assay type: biochemical
How it was run: as §1

[6] = intraperitoneal glucose tolerance tests in mice; assay type: in vivo; details: preliminary, data not shown
NCX1.11 = NCX1.11 (Homo sapiens, UniProt P32418, INS637ALLLNEL); assay: excised inside-out patch-clamp, recombinant forward-mode; assay type: biochemical; details: 5 μmol/l; n = 8
How it was run: as §1

In the case of `N=C(N)SCCc1ccc(OCc2ccc([N+](=O)[O-])cc2)cc1` [KB-R7943], the “inhibition of recombinant β-cell NCX1.7 FM current” value (NCX1.7; 1 μmol/l) is reported as roughly 25%, the “reduction in total FM NCX1.7 activity” value (NCX1.7; 5 μmol/l, n = 10) is reported as 65.57 ± 3.20% and the IC50 (NCX1.7; read-out: IC50, FM late current NCX1.7, late current, 1 min postactivation) is reported as 1.72 ± 0.09 µM. The IC50 (NCX1.7; read-out: IC50, FM peak current NCX1.7, peak current) was 4.71 ± 0.15 µM, the “reduction in total Ba2+ current, mouse β-cells” value [1] was 32.66 ± 3.74% and the “change in total capacitance, mouse β-cells” value (mouse β-cells) was 118.22 ± 33.48 fF/pF. For the same compound, the “total change in capacitance, human β-cells” value (human β-cells) was 100.20 ± 28.82 fF/pF, the “insulin secretion, mouse islets” value (mouse islets [2]; 2.8 mmol/l glucose) was “without effect” and the “first- and second-phase insulin secretion, mouse islets” value (mouse islets [2]; 11.1 mmol/l glucose) was “significantly enhanced”. The “rate of calcium clearance after removal of the tolbutamide/KCl challenge” value (mouse islets [3]; 1 μmol/l) was “significantly slowed”, the “increase in Ca2+c when added concurrently with tolbutamide” value (mouse islets [3]; 1 μmol/l KB-R7943 + 20 μmol/l tolbutamide, 2.8 mmol/l glucose, n = 9) was 19.95 ± 6.92% and the “effect on Ca2+c levels when applied alone” value (mouse islets [3]; 1 μmol/l, 2.8 mmol/l glucose) was “failed to significantly increase”. The “increase to the peak Ca2+c response” value (mouse islets [3]; 1 μmol/l, 11.1 mmol/l glucose challenge) was 83.44 ± 18.27%, the “increase of average Ca2+c (AUC)” value (mouse islets [3]; 1 μmol/l, 11.1 mmol/l glucose challenge, n = 9) was 79.98 ± 8.73% and the “effect on Ca2+c levels in the presence of KCl” value (mouse islets [3]; 1 μmol/l, 15 mmol/l KCl) was “significantly increases”. The IC50 [4] was 3 to 7 µM, the “inhibition of total FM NCX1.1 activity” value (NCX1.1; 5 μmol/l) was “failed to inhibit” and the IC50 (NCX1.1; read-out: IC50, inhibition of total FM NCX1.1 activity, cardiac splice variant, total current (AUC), tsA201 cells) was 43 µM. For the same compound, the “reduction in total Ba2+ current, human β-cells” value [5] was 29.54 ± 3.18%, the “rate at which the capacitance increased, presence vs absence of KB-R7943” value (β-cells) was “not significantly different” and the “insulin secretion, human islets” value (human islets; 2.8 mmol/l glucose) was “without effect”. The “first- and second-phase insulin secretion, human islets” value (human islets; 11.1 mmol/l glucose) was “significantly enhanced”, the “FM KB-R7943 sensitivity of NCX1.4” value (NCX1.4) was “dramatically decreased FM KB-R7943 sensitivity” and the “depolarization-induced capacitance response, mouse α-cells” value (mouse α-cells) was “did not significantly alter”. The “inhibition of recombinant β-cell NCX1.3 FM current” value (NCX1.3; 1 μmol/l) was roughly 25%, the “reduction in total FM NCX1.3 activity” value (NCX1.3; 5 μmol/l, n = 10) was 69.45 ± 3.12% and the IC50 (NCX1.3; read-out: IC50, FM late current NCX1.3, late current, 1 min postactivation) was 2.15 ± 0.26 µM. The IC50 (NCX1.3; read-out: IC50, FM peak current NCX1.3, peak current) was 5.59 ± 0.28 µM, the “blood glucose in intraperitoneal glucose tolerance test” value [6] was “only showed a trend toward KB-R7943 lowering blood glucose” and the “reduction in total current, FM NCX1.11” value (NCX1.11) was 64.3 ± 2.92%.
For `CCCCNC(=O)NS(=O)(=O)c1ccc(C)cc1` [tolbutamide, Tolbutamide], the “increase in the 340/380 nm ratio (Ca2+c)” value (mouse islets [3]; 20 μmol/l tolbutamide, 2.8 mmol/l glucose, n = 9) was 0.45 ± 0.04 and the “decrease of elevation in Ca2+c upon a second tolbutamide challenge” value (mouse islets [3]; 20 μmol/l tolbutamide, 2.8 mmol/l glucose, n = 11) was 21.87 ± 4.58%.
